Source: PubChem (several laboratories)
14-3-3 Bad PPI = disrupts binding of bovine 14-3-3 zeta to phospho-Bad peptide. P63103. TR-FRET 14-3-3zeta/Dy647-pBad peptide displacement, 1 h. inhibition, % at 21.7 µM. 0.71% of 220,000 active;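 active means inhibition above about 70%, limit read from the data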;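 further: 0% = full 14-3-3 plus peptide FRET controls and 100% = background without 14-3-3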
eIF4E-4G inh = eIF4E/eIF4G interaction inhibition in translation initiation; AID 782; inhibition, % at 21.7 µM; TR-FRET eIF4E-eIF4GI(517-606) binding, 2 h; 0.37% of 220,000 active; P63073+Q04637;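 further: 0% = full FRET control wells and 100% = background wells lacking eIF4GI fragment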
Diaph act CS = counter-screen for diaphorase-based assays: diaphorase activators and chemical reducers | Diaphorase/resazurin coupled assay, resorufin fluorescence, 16 min; active compounds read high; 1 = vehicle wells, 0 = NADH-free wells | activation factor at 20 µM | 0.005% of 190,000 active | AID 1229;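 active means diaphorase activity raised at least twofold by the compound at 20 µM; inactive means activation factor below 2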
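Test system: Clostridium kluyveri diaphorase, purified enzyme. Buffer or medium: 50 mM HEPES pH 7.4 buffer plus MgCl2 and Tween 20. Also added: 0.114 mM NADH and 0.1 mM resazurin, final amounts. Dosing: compound 20 µM once, DMSO 1%. Schedule: 16 min enzyme reaction, ambient temperature. Detection: fluorescence of resorufin, 544 nm excitation, 590 nm emission.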
NCF1 inh = p47phox (human) inhibition. P14598. p47phox/p22phox peptide binding, fluorescence polarization, 2 h. inhibition, % at 24.7 µM. 0.53% of 220,000 active;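 further: 0% = p47phox with labelled peptide and 100% = labelled peptide alone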
Hck-Nef inh = human Hck-Nef kinase inhibition. Recombinant Hck-YEEI plus Nef, Z-Lyte FRET kinase assay. inhibition, % at 20 µM. P08631. AID 463187. 0.68% of 220,000 active;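 active means Hck-Nef kinase inhibition above about 50%, limit read from the data; inactive means inhibition below that limit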;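 further: 0% = DMSO with Hck plus Nef and 100% = Hck alone without Nef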
Target sequence (P08631 whole entry, looked up): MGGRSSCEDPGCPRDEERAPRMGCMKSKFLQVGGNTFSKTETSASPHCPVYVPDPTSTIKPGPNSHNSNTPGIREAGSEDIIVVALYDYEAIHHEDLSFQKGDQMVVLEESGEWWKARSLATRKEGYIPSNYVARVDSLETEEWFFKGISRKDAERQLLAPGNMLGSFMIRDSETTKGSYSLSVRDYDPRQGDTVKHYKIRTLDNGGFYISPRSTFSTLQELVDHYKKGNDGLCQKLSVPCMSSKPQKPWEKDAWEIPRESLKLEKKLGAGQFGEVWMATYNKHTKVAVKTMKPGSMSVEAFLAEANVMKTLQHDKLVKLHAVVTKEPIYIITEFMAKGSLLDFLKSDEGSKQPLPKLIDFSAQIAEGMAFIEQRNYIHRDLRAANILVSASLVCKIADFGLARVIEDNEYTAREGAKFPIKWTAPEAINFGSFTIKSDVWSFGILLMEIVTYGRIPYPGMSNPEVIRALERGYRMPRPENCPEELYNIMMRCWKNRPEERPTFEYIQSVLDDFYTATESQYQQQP
Hck Nef conf = confirmation of Hck-Nef kinase inhibitors; shares compounds with Hck-Nef inh; Recombinant Hck-YEEI:Nef, Z-Lyte FRET kinase assay; calls only at 10 µM; 28% of 1,300 active;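 active means average inhibition of at least 50%, with Z-scores no higher than 3 in both the phospho-tyrosine peptide and fluorescence counterscreens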
The depositor's hits bear a star; i = inactive; · = no result given; + = active, no number; [ ] = another dose, or the depositor's remark. Only some compounds are listed: those with a hit (about 2% of all), similar ones and a draw of the others.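 How the source made its calls, unless noted: active means inhibition above about 30% (limit read from the data); inactive means the rest.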

SMILES	14-3-3 Bad PPI	eIF4E-4G inh	Diaph act CS	NCF1 inh	Hck-Nef inh	Hck Nef conf
CCc1c(C)nc(SCC(=O)N2CCN(c3ccccc3OC)CC2)[nH]c1=O	-8.7	-4.0	0.9	-2.6	24.5	·
COc1ccc(CNC(=O)C(NC(C)=O)C(=O)Nc2ccc(C(C)C)cc2)cc1 (configuration not stated)	-1.2	4.0	0.9	4.3	21.7	·
COc1cc(O)c2c(=O)cc(-c3ccccc3)oc2c1	1.4	3.2	1	-5.2	32.6	·
COc1ccc(Cn2cnc([N+](=O)[O-])c2)cc1[N+](=O)[O-]	98.5*	0.7	·	1.4	-1.7	·
Cc1ccc(NC(=S)N/C(=N/S(=O)(=O)c2ccccc2)c2ccccc2)cc1	-7.9	0.6	0.9	164.1*	-0.2	·
COc1cc(/C=N/N2C(=O)CSC2=S)ccc1O	8.2	1.1	0.9	-86.4	1.0	·
COc1ccccc1/C=N\Nc1cn[nH]c(=O)c1Cl	-6.1	2.5	0.9	4.5	61.1*	i
COc1ccccc1NC(=O)c1ccc(CN2CCOCC2)cc1	-7.8	7.8	1.1	66.4*	-5.2	·
COc1ccc(Cn2c(O)c(C=Nc3ccc(O)cc3)c3ccccc3c2=O)cc1	-15.8	-2.2	0.9	-11.9	-1.4	·
COc1ccc(CNC(=O)CCS(=O)(=O)Cc2cccc(Cl)c2)c(OC)c1	3.0	-2.0	0.9	-7.0	-19.2	·
O=C(Nc1ccc(-c2nc3ccccc3[nH]2)cc1)c1c(F)c(F)c(F)c(F)c1F	-3.6	1.9	1.1	4.2	112.0*	i
Cn1c2ccccc2c(=O)c2c(=O)n(C3CCCCCC3)c(C3CCCCC3)nc21	86.5*	12.5	0.7	45.0*	42.2	·
COc1cc2[nH]c(=O)n(CCC(=O)N3CCN(c4cccc(C)c4C)CC3)c(=O)c2cc1OC	18.9	7.7	0.9	12.9	74.1*	i
Cc1ccc(-c2csc3ncnc(Nc4ccc(C(=O)O)cc4)c23)cc1	3.1	3.6	·	-15.6	54.8*	i
Cc1nc(C)c(C(=O)NNC(=O)Nc2ccc(Cl)cc2)s1	-0.5	-1.3	·	-8.4	3.5	·
CCC(C(=O)NC(C)CCc1ccco1)n1nc(C)n2c(cc3occc32)c1=O (configuration not stated)	13.4	49.8*	0.8	-3.1	-3.1	·
O=C(N/N=C\c1coc2ccccc2c1=O)c1ccco1	-2.6	7.4	·	-0.2	82.8*	+
Nc1c(C(=O)N/N=C/c2cccnc2)oc2nc(-c3ccccc3)cc(-c3ccco3)c12	-4.8	5.4	·	-17.1	-25.4	·
O=C(COC(=O)c1cccc(Cl)c1)NCCN1C(=O)CSC1=O	-3.1	1.5	0.9	1.2	-2.9	·
COc1cc2c(C)nc3onc(-c4ccccc4)c3c2cc1OC	2.6	-3.0	0.9	-18.0	2.7	·
Nc1cc(C(=O)O)c(N)c2c1C(=O)c1ccccc1C2=O	5.9	-5.9	·	+	62.0*	i
CCC(=O)Nc1nnc(SCc2ccc(F)cc2)s1	7.3	0.7	1	-7.7	7.2	·
CCOc1ccc(C(=O)Nc2ccc(-c3nc4ccccc4[nH]3)cc2)cc1[N+](=O)[O-]	65.9	5.1	0.9	11.5	77.6*	+
Cc1ccc2nc(-c3ccc(NC(=O)CN4C(=O)c5ccccc5C4=O)cc3)sc2c1	14.9	-4.6	1	1.7	6.2	·
Cc1ccc(C2c3c(oc4ccccc4c3=O)C(=O)N2c2nnc(C)s2)o1 (configuration not stated)	·	·	·	·	-1.0	·
SMILES	14-3-3 Bad PPI	eIF4E-4G inh	Diaph act CS	NCF1 inh	Hck-Nef inh	Hck Nef conf
CC/C=C/C(=O)N1CC2(CC(c3cccc(NC(=O)CC(c4ccccc4)c4ccccc4)c3)=NO2)C[C@@H]1C(N)=O (some centres not stated)	-4.9	-0.2	·	-14.5	52.8*	i
CCN(CC)C(=O)C1CCCN(Cc2ccc(N(C)C)cc2)C1 (configuration not stated)	47.9	0.9	0.8	6.3	·	·
CCOC(=O)c1c(NC(=O)c2cc(-c3ccc(Cl)s3)nc3ccccc23)sc(C(N)=O)c1C	71.8*[fluorescence artefact?]	15.6	1	25.5	66.2*	i
COc1ccc(/C=N/NC(=O)c2nn(-c3ccccc3)c(=O)c3c(N)scc23)cc1	-2.1	-3.2	0.4	-3.7	-1.3	·
CCCCN1/C(=C/c2ccc3ccccc3[n+]2CC)Sc2ccccc21	5.4	9.8	0.9	-106.0	19.8	·
O=c1[nH]ncc(N/N=C\c2cccs2)c1Cl	-15.7	3.9	1	-6.7	58.7*	+
Oc1ccc(-c2nc3ccccc3s2)cc1	1.1	1.9	·	-16.9	46.7	·
COc1ccc(NS(=O)(=O)c2ccc(N3CCOCC3)c(NC(=O)c3ccc(F)cc3)c2)cc1	-17.0	-1.9	0.9	-2.7	1.0	·
CCC(NC(=O)CCl)c1ccc(C)cc1 (configuration not stated)	-15.8	1.7	1	-2.9	22.2	·
C=CCn1c(C)cc(C(=O)Cn2ncc(Cl)c(Cl)c2=O)c1C	-18.1	22.9	0.8	2.7	52.6*	i
COc1ccc(CC(=O)n2nc(-c3ccccc3)nc2NCc2ccco2)cc1	78.0*	2.2	0.7	-67.0	1.4	·
CSc1nnc(C)c(=O)n1COC(=O)c1cc(Cl)ccc1[N+](=O)[O-]	-4.0	2.8	1	4.0	-13.2	·
Cc1ccc(C)c(NC(=O)c2cc3ccccn3n2)c1	-2.0	4.6	0.8	-4.3	11.3	·
CCc1nnc(NC(=O)Cc2ccc(OCc3c(C)noc3C)cc2)s1	-6.3	64.8*	0.8	-10.8	1.1	·
N#Cc1c(Cl)nc(N/N=C/c2ccccc2)c(Cl)c1Cl	-0.7	8.5	0.8	-15.4	1.8	·
COc1cc(/C=N/NC(=O)c2cncc(Br)c2)ccc1OC(=O)c1ccc2c(c1)OCO2	15.1	-19.5	1	-83.9	1.1	·
O=c1[nH]ncc(N/N=C\c2ccncc2)c1Cl	-5.2	-1.2	1	6.5	42.8	·
COCc1cc(C)nc(N/N=C/c2ccc(-c3ccc(Cl)cc3[N+](=O)[O-])o2)c1C#N	85.9*	4.4	0.7	40.2*	171.0*	+
O=c1c2ccccc2c(C=Nc2ccc(O)cc2)c(O)n1Cc1ccccc1	2.1	34.0*	·	-82.1	17.8	·
CNC(=O)Cn1ncc2c(C)n(Cc3ccc(C)cc3)c(C)c2c1=O	-16.4	-0.9	0.9	-12.4	-1.5	·
CCN1CCCC1CNC(=O)c1ccc(N2CCOCC2)c(NS(=O)(=O)c2ccc(OC)cc2)c1 (configuration not stated)	-8.5	0.3	0.9	4.0	25.5	·
COCCCn1c(=N)c(C(=O)NCc2ccc3c(c2)OCO3)cc2c(=O)n3ccccc3nc21	2.1	-7.5	1.3	-2.2	8.0	·
O=C1CSC(=S)N1/N=C/c1ccc(Cl)c([N+](=O)[O-])c1	-3.0	0.7	·	-16.8	80.2*	+
O=Nc1c(-c2cccc([N+](=O)[O-])c2)nc2ncccn12	-3.3	12.3	·	3.8	-64.9	·
CCN1C(=O)/C(=C\c2cn(-c3ccccc3)nc2-c2cccnc2)SC1=S	77.9*	14.7	0.9	4.8	59.9*	i
